{"source": "ChEMBL document CHEMBL3259660", "about": "“Haloemodin as novel antibacterial agent inhibiting DNA gyrase and bacterial topoisomerase I” (J Med Chem, 2014)", "key": {"[1]": {"tested_on": "Staphylococcus epidermidis", "assay": "Antibacterial activity against methicillin-resistant Staphylococcus epidermidis assessed as growth inhibition by agar dilution assay", "assay_type": "functional", "outline": "(§1)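 CLSI agar dilution MIC against aerobic and anaerobic strains. Test compounds were dissolved in DMSO and reference antibiotics in sterile water. MIC was taken as the lowest concentration showing no bacterial growth. Each MIC was determined at least twice on separate days, and the higher value was reported. E. coli PQ 37 was cultured in LA medium.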"}, "Staphylococcus aureus [2]": {"tested_on": "Staphylococcus aureus", "assay": "Antibacterial activity against methicillin-sensitive Staphylococcus aureus assessed as growth inhibition by agar dilution assay", "assay_type": "functional", "outline": "(§2)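 Agar dilution MIC per CLSI (aerobic and anaerobic methods); compounds dissolved in DMSO, reference antibiotics in sterile water. MIC taken as lowest concentration with no visible growth; determined at least twice on separate days, higher value reported. Clinical isolate ranges summarized as MIC50/MIC90.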"}, "Escherichia coli [3]": {"tested_on": "Escherichia coli", "assay": "Antibacterial activity against Escherichia coli assessed as growth inhibition by agar dilution assay", "assay_type": "functional, organism-based", "outline": "as §2"}, "Staphylococcus aureus [4]": {"tested_on": "Staphylococcus aureus", "assay": "In vivo antibacterial activity against Staphylococcus aureus in New zealand rabbit keratitis model assessed as suppression of conjuctival congestion, conjuctival chemosis, infiltration, operative ulcer area and depth at 4.3 mg/ml administered topically every 4 hrs for four doses every day for 10 days starting 24 hrs post-infection by slit lamp biomicroscopy", "assay_type": "functional, organism-based", "outline": "(§3)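 NZW rabbits (2.0−3.0 kg), anesthetized with iv sodium pentobarbital 30 mg/kg, given intracorneal S. aureus (about 7.5 × 10^6 CFU) from an overnight LB culture. Starting 24 h post-infection, 30 μL drops applied topically per eye every 4 h, four doses daily (8 a.m.–8 p.m.), for 10 days, masked. Test compound in PEG–water (1:1). Slit-lamp biomicroscopy before and after.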"}, "[5]": {"assay": "Cytotoxicity against CHL cells assessed as cell viability after 24 hrs by MTT assay", "assay_type": "cell-based, Cricetulus griseus", "details": "chinese hamster", "outline": "(§4)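 CHL fibroblasts seeded at about 5 × 10^4 cells/mL, incubated overnight at 37 °C, 5% CO2, then exposed to compound at different concentrations for 24 h. Viability read by MTT, absorbance at 570 nm, relative to cells in medium alone (100%). Triplicate.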"}, "[6]": {"assay": "Binding affinity to supercoiled pHOT-1 DNA assessed as unwinding of DNA helix by measuring shift of negative to positive supercoiled pHOT-1 at 10 to 150 uM treated 15 mins prior to human topoisomerase 1 addition for 30 mins by agarose gel electrophoresis"}, "Mus musculus": {"tested_on": "Mus musculus", "assay": "In vivo acute toxicity in Kunming mouse assessed as mortality at 100 mg/kg, iv administered as single dose measured within 7 days", "assay_type": "organism-based", "set-up": "dose 100 mg/kg, route intravenous", "details": "168 h", "outline": "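Male and female adult Kunming mice (18−22 g) received a single intravenous injection at various doses (n = 10 per group, 200 μL per mouse). Compound was given in polyethylene glycol−water (1:1, v/v), and controls received vehicle alone. Mortality was recorded for 7 days. LD50 was estimated by probit analysis.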"}, "Escherichia coli [7]": {"tested_on": "Escherichia coli", "assay": "Antibacterial activity against Escherichia coli PQ 37 harboring OM permeability barrier mutant assessed as growth inhibition by agar dilution assay", "assay_type": "functional", "outline": "as §1"}, "Enterococcus faecium": {"tested_on": "Enterococcus faecium", "assay": "Antibacterial activity against vancomycin-sensitive Enterococcus faecium assessed as growth inhibition by agar dilution assay", "assay_type": "functional"}, "Bacillus cereus": {"tested_on": "Bacillus cereus", "assay": "Antibacterial activity against Bacillus cereus ATCC 10231 assessed as growth inhibition by agar dilution assay", "assay_type": "functional"}, "Staphylococcus aureus [8]": {"tested_on": "Staphylococcus aureus", "assay": "In vivo antibacterial activity against Staphylococcus aureus in New zealand rabbit keratitis model assessed as suppression of corneal edema at 4.3 mg/ml administered topically every 4 hrs for four doses every day for 10 days starting 24 hrs post-infection by slit lamp biomicroscopy", "assay_type": "functional, organism-based", "details": "Cornea", "outline": "as §3"}, "[9]": {"assay": "Cytotoxicity against CHL cells assessed as cell viability at 0.064 mg/ml after 24 hrs by MTT assay", "assay_type": "cell-based, Cricetulus griseus", "details": "chinese hamster", "outline": "as §4"}, "[10]": {"target": "DNA gyrase (Staphylococcus aureus) (UniProt P0A0K8+P20831)", "sequence (P0A0K8 2-644 limits assumed)": "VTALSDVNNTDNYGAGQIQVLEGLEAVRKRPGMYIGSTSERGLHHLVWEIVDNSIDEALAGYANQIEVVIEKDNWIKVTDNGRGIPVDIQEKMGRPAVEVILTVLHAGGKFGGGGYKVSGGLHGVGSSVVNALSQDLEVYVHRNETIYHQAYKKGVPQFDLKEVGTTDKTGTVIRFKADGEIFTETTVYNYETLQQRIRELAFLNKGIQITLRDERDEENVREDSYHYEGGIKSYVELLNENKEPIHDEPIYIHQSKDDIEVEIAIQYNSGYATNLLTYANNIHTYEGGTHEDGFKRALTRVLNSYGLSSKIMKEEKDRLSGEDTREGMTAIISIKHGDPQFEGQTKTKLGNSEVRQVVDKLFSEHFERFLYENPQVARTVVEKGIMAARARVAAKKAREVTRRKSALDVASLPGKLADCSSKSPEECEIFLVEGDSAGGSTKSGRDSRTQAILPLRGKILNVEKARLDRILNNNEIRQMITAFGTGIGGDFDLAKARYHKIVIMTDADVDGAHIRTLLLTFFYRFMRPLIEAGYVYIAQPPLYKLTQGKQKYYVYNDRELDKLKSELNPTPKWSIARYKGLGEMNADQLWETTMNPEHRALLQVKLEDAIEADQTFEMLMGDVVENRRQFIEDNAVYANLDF", "sequence (P20831 whole entry partner)": "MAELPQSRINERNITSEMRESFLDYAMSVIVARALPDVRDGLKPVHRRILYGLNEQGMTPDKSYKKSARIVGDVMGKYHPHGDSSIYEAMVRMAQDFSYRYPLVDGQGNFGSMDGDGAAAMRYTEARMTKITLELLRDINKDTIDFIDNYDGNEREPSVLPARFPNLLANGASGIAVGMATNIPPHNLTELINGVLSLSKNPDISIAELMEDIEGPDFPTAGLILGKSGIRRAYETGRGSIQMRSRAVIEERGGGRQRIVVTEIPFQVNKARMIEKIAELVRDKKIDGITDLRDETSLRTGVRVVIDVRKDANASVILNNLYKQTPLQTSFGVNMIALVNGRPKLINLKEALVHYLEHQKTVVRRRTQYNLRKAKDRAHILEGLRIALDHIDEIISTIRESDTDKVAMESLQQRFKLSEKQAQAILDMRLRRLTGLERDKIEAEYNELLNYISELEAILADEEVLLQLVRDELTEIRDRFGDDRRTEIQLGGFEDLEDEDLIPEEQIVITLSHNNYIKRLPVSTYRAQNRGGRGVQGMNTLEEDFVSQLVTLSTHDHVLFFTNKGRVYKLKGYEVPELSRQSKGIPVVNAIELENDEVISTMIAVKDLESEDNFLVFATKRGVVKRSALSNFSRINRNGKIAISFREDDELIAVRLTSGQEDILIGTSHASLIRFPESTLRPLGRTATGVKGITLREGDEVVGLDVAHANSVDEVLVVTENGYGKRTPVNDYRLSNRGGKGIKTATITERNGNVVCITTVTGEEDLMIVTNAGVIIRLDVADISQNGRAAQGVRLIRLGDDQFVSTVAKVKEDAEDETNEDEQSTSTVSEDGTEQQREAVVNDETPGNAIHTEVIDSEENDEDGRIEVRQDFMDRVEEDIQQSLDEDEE", "assay": "Inhibition of Staphylococcus aureus DNA gyrase-mediated double-stranded catenated kinetoplast DNA decatenation at 90 uM after 30 mins by agarose gel electrophoresis in presence of ATP", "assay_type": "protein-complex assay", "outline": "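kDNA decatenation: 200 ng catenated kDNA with 1 U S. aureus gyrase, E. coli gyrase or human Topo IIα in assay buffer with ATP, 37 °C for 30 min. Stopped with universal stop solution, resolved on 1% agarose, ethidium bromide stained, UV imaging.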"}, "Escherichia coli [11]": {"tested_on": "Escherichia coli", "assay": "Antibacterial activity against Escherichia coli ATCC 25922 assessed as growth inhibition by agar dilution assay", "assay_type": "functional", "outline": "as §2"}, "[12]": {"target": "T1, DNA topoisomerase 1 (Escherichia coli (strain K12)) (UniProt P06612)", "T1 sequence (whole entry)": "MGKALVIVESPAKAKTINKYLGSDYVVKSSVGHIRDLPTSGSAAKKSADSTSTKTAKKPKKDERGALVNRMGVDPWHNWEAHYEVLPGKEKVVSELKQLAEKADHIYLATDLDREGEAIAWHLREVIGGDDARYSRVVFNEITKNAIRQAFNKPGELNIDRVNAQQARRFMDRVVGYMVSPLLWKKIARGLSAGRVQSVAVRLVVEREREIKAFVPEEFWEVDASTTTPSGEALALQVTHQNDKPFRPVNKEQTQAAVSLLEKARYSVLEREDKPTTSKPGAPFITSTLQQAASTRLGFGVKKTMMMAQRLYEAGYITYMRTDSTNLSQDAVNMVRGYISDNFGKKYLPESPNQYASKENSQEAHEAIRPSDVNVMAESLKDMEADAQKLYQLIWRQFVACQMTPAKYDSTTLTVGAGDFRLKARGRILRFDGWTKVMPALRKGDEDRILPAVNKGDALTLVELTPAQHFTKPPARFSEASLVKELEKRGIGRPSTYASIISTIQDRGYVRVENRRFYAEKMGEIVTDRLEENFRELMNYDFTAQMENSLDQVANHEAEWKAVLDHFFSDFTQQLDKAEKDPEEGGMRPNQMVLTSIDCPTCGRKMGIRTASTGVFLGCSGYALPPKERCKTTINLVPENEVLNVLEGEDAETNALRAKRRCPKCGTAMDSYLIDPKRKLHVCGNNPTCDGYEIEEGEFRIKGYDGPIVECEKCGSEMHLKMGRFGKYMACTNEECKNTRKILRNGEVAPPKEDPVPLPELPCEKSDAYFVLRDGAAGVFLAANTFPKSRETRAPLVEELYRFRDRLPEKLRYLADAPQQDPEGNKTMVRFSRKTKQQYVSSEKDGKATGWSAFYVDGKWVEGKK", "assay": "Inhibition of Escherichia coli topoisomerase 1-mediated pHOT-1 DNA relaxation treated with pHOT-1 substrate for 15 mins prior to enzyme addition for 30 mins by agarose gel electrophoresis"}, "Enterococcus faecalis": {"tested_on": "Enterococcus faecalis", "assay": "microbe, parasite or virus in culture", "assay_type": "functional", "details": "ATCC 29212"}}, "note": "Active and inactive are the calls of the source. The calls are words filed in the database; no cut-off is given here.", "data": [{"smiles": "Cc1cc(O)c2c(c1)C(=O)c1c(I)c(O)c(I)c(O)c1C2=O", "values": [{"measurement": "MIC", "setting": "[1]", "value": 4, "unit": "µg/mL"}, {"measurement": "MIC", "setting": "Staphylococcus aureus [2]", "value": 8, "unit": "µg/mL"}, {"measurement": "growth inhibition (GI)", "setting": "Escherichia coli [3]", "value": "inactive"}, {"measurement": "inhibition", "setting": "Staphylococcus aureus [4]", "value": "Active"}, {"measurement": "IC90 at 24 h", "setting": "[5]", "value": 256, "unit": "µg/mL"}, {"measurement": "Activity", "setting": "[6]", "value": "inactive"}, {"measurement": "Activity", "setting": "Mus musculus", "value": "Non-toxic"}, {"measurement": "MIC", "setting": "Escherichia coli [7]", "value": 8, "unit": "µg/mL"}, {"measurement": "MIC", "setting": "Enterococcus faecium", "value": 16, "unit": "µg/mL"}, {"measurement": "MIC", "setting": "Bacillus cereus", "value": 4, "unit": "µg/mL"}, {"measurement": "inhibition", "setting": "Staphylococcus aureus [8]", "value": "Active"}, {"measurement": "Activity", "setting": "[9]", "value": "Non-toxic"}, {"measurement": "inhibition", "setting": "[10]", "value": "Active"}, {"measurement": "MIC", "setting": "Escherichia coli [11]", "value": "> 256", "unit": "µg/mL"}, {"measurement": "inhibition", "setting": "[12]", "value": "Dose-dependent effect"}, {"measurement": "MIC", "setting": "Enterococcus faecalis", "value": 16, "unit": "µg/mL"}]}]}
